In experiment [1] the target is T1, Neuronal acetylcholine receptor subunit alpha-7 (Rattus norvegicus, UniProt Q05941). Put plainly: Inhibition of [3H]MLA binding to rat alpha7 nicotinic acetylcholine receptor.
Experiment [2] has as its target T1, Neuronal acetylcholine receptor subunit alpha-7. As to the kind of experiment: Effective concentration against rat alpha-7 nicotinic acetylcholine receptor. In a few lines:
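Rat α7 expressed in Xenopus oocytes, two-electrode voltage clamp at −60 mV, perfused at 2 ml/min. Net-charge responses were normalized to the preceding ACh control and rescaled to the ACh maximum.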

In experiment [3] the target is T2, Neuronal acetylcholine receptor; alpha4/beta2 (Rattus norvegicus, UniProt P09483+P12390). Put plainly: Inhibition of [3H]nicotine binding to alpha4-beta2 nicotinic acetylcholine receptor of rat brain membrane.
Experiment [4] has as its target Neuronal acetylcholine receptor subunit alpha-7 (Rattus norvegicus) (UniProt Q05941). Put plainly: Maximal response against rat alpha-7 nicotinic acetylcholine receptor. In a few lines:
(§1)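 Rat α7 expressed in Xenopus oocytes, two-electrode voltage clamp at −60 mV, perfused at 2 ml/min. Controls were 300 μM ACh applied for 12 s with 181 s washout, given as two controls, then drug, then a control. Net-charge responses were normalized to the preceding ACh control and rescaled to the ACh maximum.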

Experiment [5] addresses T1, Neuronal acetylcholine receptor subunit alpha-7. As to the kind of experiment: Inhibition of [3H]-MLA binding to alpha-7 nicotinic acetylcholine receptor of rat brain membrane.
Experiment [6] has as its target T2, Neuronal acetylcholine receptor; alpha4/beta2. Put plainly: Effective concentration against rat alpha4-beta2 nicotinic acetylcholine receptor. The class given is protein-complex assay. In a few lines: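 Rat α4β2 expressed in Xenopus oocytes, two-electrode voltage clamp at −60 mV, perfused at 4 ml/min. Peak current was normalized to the preceding ACh control and rescaled to the ACh maximum.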

For experiment [7], the target named is Neuronal acetylcholine receptor; alpha3/beta4 (Rattus norvegicus) (UniProt P04757+P12392). As to the kind of experiment: Maximal response against rat alpha3-beta4 nicotinic acetylcholine receptor. The class given is protein-complex assay. In a few lines: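 Rat α3β4 expressed in Xenopus oocytes, two-electrode voltage clamp at −60 mV, perfused at 4 ml/min. Controls were 100 μM ACh applied for 8 s with 241 s washout, given as two controls, then drug, then a control. Peak current was normalized to the preceding ACh control and rescaled to the ACh maximum.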

Experiment [8] deals with Neuronal acetylcholine receptor; alpha4/beta2 (Rattus norvegicus) (UniProt P09483+P12390). Put plainly: Maximal response against rat alpha4-beta2 nicotinic acetylcholine receptor. The class given is protein-complex assay. The procedure, abridged:
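Rat α4β2 expressed in Xenopus oocytes, two-electrode voltage clamp at −60 mV, perfused at 4 ml/min. Controls were 10 μM ACh applied for 8 s with 241 s washout, given as two controls, then drug, then a control. Peak current was normalized to the preceding ACh control and rescaled to the ACh maximum.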

In experiment [9] the target is Neuronal acetylcholine receptor; alpha3/beta4 (Rattus norvegicus, UniProt P04757+P12392). Put plainly: Effective concentration against rat alpha3-beta4 nicotinic acetylcholine receptor. The class given is protein-complex assay. The procedure, abridged: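 Rat α3β4 expressed in Xenopus oocytes, two-electrode voltage clamp at −60 mV, perfused at 4 ml/min. Peak current was normalized to the preceding ACh control and rescaled to the ACh maximum.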

Experiment [10] addresses T1, Neuronal acetylcholine receptor subunit alpha-7. Put plainly: Effective concentration against rat alpha7 nicotinic acetylcholine receptor. In a few lines: as §1

T2 sequence (P09483 whole entry): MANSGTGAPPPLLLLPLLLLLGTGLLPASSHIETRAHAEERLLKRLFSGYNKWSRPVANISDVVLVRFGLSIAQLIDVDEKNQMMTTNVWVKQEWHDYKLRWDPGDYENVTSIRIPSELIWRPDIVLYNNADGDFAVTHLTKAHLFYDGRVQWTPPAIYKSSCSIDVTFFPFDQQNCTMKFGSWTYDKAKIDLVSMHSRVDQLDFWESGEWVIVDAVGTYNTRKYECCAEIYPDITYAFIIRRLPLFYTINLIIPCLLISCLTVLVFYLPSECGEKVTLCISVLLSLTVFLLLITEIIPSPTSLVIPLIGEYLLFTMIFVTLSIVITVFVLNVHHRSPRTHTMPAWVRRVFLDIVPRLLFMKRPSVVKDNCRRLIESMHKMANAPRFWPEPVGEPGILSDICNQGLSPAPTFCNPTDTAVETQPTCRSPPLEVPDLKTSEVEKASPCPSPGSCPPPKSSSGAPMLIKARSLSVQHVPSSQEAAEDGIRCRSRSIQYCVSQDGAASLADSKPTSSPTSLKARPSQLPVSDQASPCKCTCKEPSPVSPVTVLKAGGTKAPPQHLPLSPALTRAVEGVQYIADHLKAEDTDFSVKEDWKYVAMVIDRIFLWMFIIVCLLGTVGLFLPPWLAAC
T2 sequence (P12390 whole entry): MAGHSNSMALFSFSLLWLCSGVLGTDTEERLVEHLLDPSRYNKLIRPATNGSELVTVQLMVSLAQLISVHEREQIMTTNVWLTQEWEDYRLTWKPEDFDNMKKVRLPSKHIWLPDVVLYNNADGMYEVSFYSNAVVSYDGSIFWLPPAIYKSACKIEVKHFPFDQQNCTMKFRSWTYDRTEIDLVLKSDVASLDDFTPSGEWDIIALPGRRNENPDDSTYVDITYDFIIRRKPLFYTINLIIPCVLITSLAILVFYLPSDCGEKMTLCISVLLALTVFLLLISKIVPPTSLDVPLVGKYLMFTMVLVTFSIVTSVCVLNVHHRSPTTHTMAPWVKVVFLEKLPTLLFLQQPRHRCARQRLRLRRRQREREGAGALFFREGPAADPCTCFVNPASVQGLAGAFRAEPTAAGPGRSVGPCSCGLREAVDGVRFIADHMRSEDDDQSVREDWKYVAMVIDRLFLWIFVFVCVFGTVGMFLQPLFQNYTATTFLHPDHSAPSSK
T1 sequence (Q05941 whole entry): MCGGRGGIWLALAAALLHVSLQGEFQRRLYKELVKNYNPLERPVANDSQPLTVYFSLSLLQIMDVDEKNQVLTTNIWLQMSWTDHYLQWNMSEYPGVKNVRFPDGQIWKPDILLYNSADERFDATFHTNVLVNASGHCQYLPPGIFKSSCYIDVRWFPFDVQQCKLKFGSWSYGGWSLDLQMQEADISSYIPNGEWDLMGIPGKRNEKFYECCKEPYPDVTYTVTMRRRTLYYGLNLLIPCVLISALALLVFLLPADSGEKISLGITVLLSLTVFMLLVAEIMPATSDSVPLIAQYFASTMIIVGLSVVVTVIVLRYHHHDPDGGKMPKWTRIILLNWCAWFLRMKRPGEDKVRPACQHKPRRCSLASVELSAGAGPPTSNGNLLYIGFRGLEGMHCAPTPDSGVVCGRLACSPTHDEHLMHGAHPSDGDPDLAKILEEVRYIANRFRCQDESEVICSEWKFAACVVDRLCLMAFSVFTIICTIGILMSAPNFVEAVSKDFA
Sequence of Neuronal acetylcholine receptor subunit alpha-7 (Rattus norvegicus) (Q05941 whole entry, the tested form may be a part): as the sequence (Q05941 whole entry) above
Sequence of Neuronal acetylcholine receptor; alpha3/beta4 (P04757 whole entry, the tested form may be a part): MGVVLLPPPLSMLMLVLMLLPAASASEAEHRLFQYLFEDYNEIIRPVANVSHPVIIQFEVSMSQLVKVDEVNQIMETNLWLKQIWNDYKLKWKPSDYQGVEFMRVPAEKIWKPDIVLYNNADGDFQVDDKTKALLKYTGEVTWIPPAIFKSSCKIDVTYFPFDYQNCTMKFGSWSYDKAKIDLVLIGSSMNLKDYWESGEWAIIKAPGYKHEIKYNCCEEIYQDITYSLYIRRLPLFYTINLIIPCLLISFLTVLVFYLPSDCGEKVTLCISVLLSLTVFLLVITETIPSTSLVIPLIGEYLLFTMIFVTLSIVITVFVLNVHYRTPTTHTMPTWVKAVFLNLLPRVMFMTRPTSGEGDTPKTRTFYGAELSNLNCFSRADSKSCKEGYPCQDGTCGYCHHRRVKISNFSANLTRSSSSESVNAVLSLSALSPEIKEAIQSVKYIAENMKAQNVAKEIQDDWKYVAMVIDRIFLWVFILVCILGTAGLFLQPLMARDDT
Sequence of Neuronal acetylcholine receptor; alpha3/beta4 (P12392 whole entry, the tested form may be a part): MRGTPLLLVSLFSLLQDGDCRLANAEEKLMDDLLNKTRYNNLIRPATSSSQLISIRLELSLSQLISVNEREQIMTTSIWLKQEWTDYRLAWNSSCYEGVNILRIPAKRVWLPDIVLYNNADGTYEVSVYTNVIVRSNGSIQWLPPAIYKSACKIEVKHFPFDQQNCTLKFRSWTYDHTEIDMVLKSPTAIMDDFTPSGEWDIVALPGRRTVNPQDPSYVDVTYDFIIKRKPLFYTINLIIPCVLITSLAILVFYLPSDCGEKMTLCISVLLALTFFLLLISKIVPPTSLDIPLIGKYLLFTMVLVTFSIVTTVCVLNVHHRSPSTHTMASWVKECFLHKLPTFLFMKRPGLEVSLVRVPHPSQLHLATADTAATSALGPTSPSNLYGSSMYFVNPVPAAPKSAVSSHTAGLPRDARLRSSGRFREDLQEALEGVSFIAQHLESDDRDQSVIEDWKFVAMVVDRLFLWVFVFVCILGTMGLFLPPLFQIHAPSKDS

Regarding `CN1CC[C@@H]2CCc3cc[n+]([BH2-]C#N)cc3[C@@H]21`, the results for the Ki in experiment [1] and in experiment [3] were 2.4 µM and 0.6 µM, respectively. The same compound showed an EC50 in experiment [2] of 20 µM. Also, the Imax in experiment [4] came to 0.26.

Take `CN1CCC[C@H]1c1ccc[n+]([BH2-]C#N)c1`: the values for the Ki in [5] and in experiment [3] were 15.2 µM and 0.041 µM, respectively. The EC50 in experiment [6] was determined as 150 µM; in [9], 28 µM; in experiment [2], 21 µM. Further, the values for the Imax in experiment [7], in experiment [8] and in experiment [4] were 0.06, 0.05 and 0.15, respectively.

In experiment [10], `CN1CC[C@@H]2CCc3ccncc3[C@@H]21` registered an EC50 of 44 µM. This compound had a Ki in [3] of 0.4 µM. Also, the Imax in [4] was determined as 0.11.

In turn, `CN1CC[C@H]2CCc3ncccc3[C@H]21` yielded a Ki in experiment [3] of 12.2 µM.

On to `CN1CCC[C@H]1c1cccnc1`, for which the Imax in [7] came out at 0.69; in [8] it was 0.17; in experiment [4], 0.6.

By Ki is commonly meant the equilibrium dissociation constant of an inhibitor or competing ligand from its target. As a reminder, the EC50 is the concentration that produces a half-maximal response.
